Assay results published in the M2OR odorant receptor database.

Experiments:
Details in all cases: stereoisomer not certain
UniProt Q8VF52 = molecular target: T1, UniProt Q8VF52
T1 sequence (whole entry): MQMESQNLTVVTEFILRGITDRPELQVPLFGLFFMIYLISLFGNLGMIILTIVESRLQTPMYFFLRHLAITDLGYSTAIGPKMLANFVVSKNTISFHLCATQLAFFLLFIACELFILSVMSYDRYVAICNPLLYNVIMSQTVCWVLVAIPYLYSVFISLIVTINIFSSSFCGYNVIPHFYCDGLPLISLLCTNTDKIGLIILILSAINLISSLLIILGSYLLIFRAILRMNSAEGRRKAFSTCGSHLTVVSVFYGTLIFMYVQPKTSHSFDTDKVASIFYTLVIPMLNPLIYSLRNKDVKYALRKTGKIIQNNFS
In short: (§1)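 Whether a receptor–molecule pair is responsive (active) rests on the original authors' judgment that its measured signal was statistically different from baseline. Pairs without that judgment are non-responsive (inactive). Sources used varied assay methods, commonly transient luciferase assays in mammalian cell lines.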

UniProt Q8VFG6 = molecular target: T2, UniProt Q8VFG6
T2 sequence (whole entry): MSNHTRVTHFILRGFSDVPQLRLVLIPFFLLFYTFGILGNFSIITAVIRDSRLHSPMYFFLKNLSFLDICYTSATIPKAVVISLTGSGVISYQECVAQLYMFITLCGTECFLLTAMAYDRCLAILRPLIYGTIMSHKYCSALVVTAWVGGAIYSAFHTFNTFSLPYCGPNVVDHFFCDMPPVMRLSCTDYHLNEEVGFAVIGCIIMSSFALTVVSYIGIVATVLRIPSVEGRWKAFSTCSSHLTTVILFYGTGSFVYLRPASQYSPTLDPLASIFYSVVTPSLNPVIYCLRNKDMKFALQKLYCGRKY
In short: as §1

UniProt Q8VFM8 = molecular target: T3, UniProt Q8VFM8
T3 sequence (whole entry): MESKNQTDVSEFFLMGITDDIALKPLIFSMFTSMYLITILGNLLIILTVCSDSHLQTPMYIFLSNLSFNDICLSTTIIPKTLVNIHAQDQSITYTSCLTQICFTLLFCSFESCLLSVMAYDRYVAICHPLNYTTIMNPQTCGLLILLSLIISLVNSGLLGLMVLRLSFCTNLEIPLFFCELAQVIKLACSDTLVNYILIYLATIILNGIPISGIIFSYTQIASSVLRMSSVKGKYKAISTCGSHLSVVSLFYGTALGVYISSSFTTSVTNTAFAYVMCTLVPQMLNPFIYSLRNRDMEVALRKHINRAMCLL
In short: as §1

UniProt Q8VFP5 = molecular target: T4, UniProt Q8VFP5
T4 sequence (whole entry): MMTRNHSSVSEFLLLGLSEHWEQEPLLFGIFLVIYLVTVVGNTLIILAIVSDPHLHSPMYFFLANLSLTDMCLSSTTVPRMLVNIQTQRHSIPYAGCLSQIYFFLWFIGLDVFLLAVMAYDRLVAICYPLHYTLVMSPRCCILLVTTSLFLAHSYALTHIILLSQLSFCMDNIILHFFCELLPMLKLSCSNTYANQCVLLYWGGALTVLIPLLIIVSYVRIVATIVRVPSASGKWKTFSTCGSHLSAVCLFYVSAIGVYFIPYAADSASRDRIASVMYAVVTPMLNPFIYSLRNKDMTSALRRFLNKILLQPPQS
In short: as §1

UniProt Q8VFZ6 = molecular target: T5, UniProt Q8VFZ6
T5 sequence (whole entry): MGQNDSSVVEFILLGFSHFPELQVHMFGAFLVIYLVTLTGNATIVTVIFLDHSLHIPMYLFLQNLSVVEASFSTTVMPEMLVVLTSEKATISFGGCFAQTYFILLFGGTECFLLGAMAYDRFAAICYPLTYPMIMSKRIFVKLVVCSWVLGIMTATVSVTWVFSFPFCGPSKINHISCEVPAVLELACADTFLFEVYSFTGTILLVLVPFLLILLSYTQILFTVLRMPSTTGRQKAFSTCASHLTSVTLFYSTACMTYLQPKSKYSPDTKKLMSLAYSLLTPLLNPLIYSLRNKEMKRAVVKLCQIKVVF
In short: as §1

UniProt Q8VG01 = molecular target: T6, UniProt Q8VG01
T6 sequence (whole entry): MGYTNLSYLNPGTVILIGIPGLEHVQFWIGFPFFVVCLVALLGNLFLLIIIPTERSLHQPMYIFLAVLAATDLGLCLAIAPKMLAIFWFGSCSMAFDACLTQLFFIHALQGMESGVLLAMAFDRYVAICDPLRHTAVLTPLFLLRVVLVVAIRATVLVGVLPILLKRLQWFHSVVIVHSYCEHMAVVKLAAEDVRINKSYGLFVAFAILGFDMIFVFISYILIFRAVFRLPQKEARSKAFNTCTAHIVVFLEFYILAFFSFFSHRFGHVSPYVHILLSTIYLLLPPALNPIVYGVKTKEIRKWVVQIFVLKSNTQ
In short: as §1

UniProt Q8VG22 = molecular target: T7, UniProt Q8VG22
T7 sequence (whole entry): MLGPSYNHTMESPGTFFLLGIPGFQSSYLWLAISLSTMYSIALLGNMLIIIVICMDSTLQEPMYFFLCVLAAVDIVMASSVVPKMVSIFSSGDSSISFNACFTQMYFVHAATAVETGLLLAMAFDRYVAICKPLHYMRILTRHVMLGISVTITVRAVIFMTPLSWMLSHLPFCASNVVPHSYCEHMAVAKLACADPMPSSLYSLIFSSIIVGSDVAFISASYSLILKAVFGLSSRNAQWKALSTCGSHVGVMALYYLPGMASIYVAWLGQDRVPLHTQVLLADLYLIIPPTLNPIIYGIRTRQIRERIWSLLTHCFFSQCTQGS
In short: as §1

UniProt Q8VG27 = molecular target: T8, UniProt Q8VG27
T8 sequence (whole entry): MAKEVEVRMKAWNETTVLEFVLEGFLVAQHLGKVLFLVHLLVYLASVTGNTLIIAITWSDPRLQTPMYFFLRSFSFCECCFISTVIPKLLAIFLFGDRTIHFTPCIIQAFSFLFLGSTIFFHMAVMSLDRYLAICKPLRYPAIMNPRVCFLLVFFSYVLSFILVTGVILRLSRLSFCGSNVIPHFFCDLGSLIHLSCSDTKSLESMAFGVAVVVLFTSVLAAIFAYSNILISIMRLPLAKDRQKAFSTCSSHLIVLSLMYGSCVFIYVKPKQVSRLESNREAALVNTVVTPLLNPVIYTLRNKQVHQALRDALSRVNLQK
In short: as §1

UniProt Q8VG49 = molecular target: T9, UniProt Q8VG49
T9 sequence (whole entry): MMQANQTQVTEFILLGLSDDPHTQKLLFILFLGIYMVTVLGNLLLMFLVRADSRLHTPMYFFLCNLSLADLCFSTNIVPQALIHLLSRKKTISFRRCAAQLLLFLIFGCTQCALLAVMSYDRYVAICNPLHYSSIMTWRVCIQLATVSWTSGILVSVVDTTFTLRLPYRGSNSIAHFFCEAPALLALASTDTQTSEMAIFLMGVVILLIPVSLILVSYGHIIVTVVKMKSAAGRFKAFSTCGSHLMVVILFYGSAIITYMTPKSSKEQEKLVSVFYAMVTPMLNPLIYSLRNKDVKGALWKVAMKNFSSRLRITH
In short: as §1

UniProt Q8VG53 = molecular target: T10, UniProt Q8VG53
T10 sequence (whole entry): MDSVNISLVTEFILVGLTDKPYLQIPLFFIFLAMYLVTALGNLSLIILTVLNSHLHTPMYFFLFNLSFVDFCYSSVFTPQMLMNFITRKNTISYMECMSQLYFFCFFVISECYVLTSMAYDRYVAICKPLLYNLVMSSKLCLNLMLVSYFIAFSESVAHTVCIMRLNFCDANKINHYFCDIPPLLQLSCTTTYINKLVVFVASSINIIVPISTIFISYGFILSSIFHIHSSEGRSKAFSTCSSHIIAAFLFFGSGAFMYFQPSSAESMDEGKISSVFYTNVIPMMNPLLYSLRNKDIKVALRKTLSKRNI
In short: as §1

UniProt Q8VG64 = molecular target: T11, UniProt Q8VG64
T11 sequence (whole entry): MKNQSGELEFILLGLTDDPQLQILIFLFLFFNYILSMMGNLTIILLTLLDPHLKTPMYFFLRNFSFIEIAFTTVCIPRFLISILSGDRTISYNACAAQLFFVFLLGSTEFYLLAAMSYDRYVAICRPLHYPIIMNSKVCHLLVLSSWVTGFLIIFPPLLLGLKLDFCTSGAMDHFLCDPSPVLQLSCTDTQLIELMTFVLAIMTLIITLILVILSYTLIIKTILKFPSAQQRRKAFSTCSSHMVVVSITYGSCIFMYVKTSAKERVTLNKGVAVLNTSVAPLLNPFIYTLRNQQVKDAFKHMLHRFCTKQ
In short: as §1

UniProt Q8VG77 = molecular target: T12, UniProt Q8VG77
T12 sequence (whole entry): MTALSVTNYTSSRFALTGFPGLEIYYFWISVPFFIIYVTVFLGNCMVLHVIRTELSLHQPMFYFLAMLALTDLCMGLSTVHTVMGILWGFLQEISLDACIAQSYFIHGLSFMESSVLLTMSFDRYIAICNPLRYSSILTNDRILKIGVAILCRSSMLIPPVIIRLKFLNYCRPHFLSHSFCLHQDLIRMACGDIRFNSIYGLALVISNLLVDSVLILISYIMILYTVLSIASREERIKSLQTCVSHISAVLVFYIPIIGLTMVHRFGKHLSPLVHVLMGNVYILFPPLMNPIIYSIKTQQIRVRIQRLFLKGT
In short: as §1

UniProt Q8VG96 = molecular target: T13, UniProt Q8VG96
T13 sequence (whole entry): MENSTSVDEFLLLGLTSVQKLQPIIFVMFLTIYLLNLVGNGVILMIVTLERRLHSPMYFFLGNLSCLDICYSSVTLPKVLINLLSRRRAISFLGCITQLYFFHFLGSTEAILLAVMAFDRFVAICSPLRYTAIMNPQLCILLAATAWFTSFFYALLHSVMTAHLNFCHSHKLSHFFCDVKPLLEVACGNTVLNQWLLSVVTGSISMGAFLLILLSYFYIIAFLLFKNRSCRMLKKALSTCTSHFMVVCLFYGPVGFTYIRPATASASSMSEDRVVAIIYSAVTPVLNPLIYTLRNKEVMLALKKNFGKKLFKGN
In short: as §1

UniProt Q8VGB9 = molecular target: T14, UniProt Q8VGB9
T14 sequence (whole entry): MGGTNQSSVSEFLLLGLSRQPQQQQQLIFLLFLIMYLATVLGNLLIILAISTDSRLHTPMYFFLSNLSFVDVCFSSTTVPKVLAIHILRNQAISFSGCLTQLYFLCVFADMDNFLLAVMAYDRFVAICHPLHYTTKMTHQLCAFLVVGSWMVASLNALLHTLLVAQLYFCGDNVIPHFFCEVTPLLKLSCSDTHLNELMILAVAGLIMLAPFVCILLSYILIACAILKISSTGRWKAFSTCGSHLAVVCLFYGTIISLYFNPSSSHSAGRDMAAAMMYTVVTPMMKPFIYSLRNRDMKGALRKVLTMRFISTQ
In short: as §1

UniProt Q8VGC6 = molecular target: T15, UniProt Q8VGC6
T15 sequence (whole entry): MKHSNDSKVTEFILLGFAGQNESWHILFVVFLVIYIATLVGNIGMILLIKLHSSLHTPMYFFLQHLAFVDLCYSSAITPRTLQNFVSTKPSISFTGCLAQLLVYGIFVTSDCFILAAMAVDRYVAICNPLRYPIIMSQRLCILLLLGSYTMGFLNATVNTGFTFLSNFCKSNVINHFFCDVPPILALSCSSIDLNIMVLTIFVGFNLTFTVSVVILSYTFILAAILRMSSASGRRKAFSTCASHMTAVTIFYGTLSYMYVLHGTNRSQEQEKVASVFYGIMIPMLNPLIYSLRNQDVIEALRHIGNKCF
In short: as §1

UniProt Q8VGD7 = molecular target: T16, UniProt Q8VGD7
T16 sequence (whole entry): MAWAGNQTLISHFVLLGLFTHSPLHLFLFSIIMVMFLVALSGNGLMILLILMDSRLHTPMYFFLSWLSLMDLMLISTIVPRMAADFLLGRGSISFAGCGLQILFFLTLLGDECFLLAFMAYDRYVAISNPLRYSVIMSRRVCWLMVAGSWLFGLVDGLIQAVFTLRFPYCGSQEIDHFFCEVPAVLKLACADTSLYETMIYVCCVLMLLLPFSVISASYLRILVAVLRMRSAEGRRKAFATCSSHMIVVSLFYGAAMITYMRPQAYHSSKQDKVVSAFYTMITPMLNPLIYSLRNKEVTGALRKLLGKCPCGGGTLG
In short: as §1

UniProt Q8VGH1 = molecular target: T17, UniProt Q8VGH1
T17 sequence (whole entry): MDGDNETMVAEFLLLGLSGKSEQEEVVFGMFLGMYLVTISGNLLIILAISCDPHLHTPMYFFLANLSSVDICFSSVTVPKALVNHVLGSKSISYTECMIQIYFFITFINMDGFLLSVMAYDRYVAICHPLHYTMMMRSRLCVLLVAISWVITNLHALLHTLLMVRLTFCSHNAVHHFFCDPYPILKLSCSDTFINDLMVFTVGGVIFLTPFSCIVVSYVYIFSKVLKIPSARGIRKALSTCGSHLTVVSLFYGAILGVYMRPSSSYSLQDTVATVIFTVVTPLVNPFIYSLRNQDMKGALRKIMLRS
In short: as §1

UniProt Q8VGJ1 = molecular target: T18, UniProt Q8VGJ1
T18 sequence (whole entry): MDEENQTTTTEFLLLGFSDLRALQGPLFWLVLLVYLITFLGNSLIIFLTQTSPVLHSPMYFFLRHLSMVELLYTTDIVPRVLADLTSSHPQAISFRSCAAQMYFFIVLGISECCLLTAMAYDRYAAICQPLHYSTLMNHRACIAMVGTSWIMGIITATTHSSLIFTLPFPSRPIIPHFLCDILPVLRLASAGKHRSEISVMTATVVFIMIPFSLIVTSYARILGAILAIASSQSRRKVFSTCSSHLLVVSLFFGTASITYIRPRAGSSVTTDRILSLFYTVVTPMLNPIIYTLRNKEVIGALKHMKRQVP
In short: as §1

UniProt Q8VGJ3 = molecular target: T19, UniProt Q8VGJ3
T19 sequence (whole entry): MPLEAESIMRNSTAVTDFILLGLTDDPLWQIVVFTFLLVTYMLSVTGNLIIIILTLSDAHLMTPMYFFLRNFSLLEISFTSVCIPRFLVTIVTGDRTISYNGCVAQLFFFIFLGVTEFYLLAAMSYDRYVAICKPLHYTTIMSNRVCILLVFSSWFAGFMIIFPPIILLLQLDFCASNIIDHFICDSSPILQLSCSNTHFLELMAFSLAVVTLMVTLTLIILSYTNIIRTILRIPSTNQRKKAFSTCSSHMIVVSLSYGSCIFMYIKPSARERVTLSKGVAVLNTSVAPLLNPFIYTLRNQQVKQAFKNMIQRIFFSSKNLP
In short: as §1

Measured: odorant receptor agonist call;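 also: active if original authors judged signal statistically different from baseline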

C=CCOC(=O)Cc1ccccc1
active: UniProt Q8VFG6 | UniProt Q8VFZ6 | UniProt Q8VGC6
inactive: all other assays above
